Records with an inconclusive call do not appear.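 The calls were made as follows, unless noted: active = RAM network inhibition above 8.4% in each of two replicates, 3 SD over the compound average; inconclusive = above 8.4% inhibition in only one replicate; inactive = 8.4% inhibition or less in each replicate.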
What was measured:
[1] = OD615 S. cerevisiae growth inhibition, permissive medium, pilot counter-assay, permissive growth control for S. cerevisiae lifespan shortening project (AID 705;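 active = growth inhibition above 25% in both replicates, a cutoff set 3 SD above the mean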); settings: OD615, 24 h, at 10 µM, stronger effect = higher value
Outline: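 Material: engineered DeaD yeast; compound dosing: one dose 10 µM, DMSO 0.25% final; measure: yeast growth inhibition indicated by reduced 24 h OD615; detection: OD615 turbidity read; incubation: cells pre-grown 4 h, then 24 h compound exposure, 30 °C humidified; medium: permissive synthetic complete medium with raffinose and galactose carbon sources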

[2] = Restrictive medium S. cerevisiae growth inhibition, OD615, pilot screen of yeast lifespan reduction project, restrictive growth control (AID 706;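 active = growth inhibition above a set limit, 3 SD over mean compound inhibition, in both replicates, cut at about 43% in these data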;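 also: modified DeaD lifespan yeast strain shifted to restrictive glucose medium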); settings: OD615, 48 h, at 10 µM, stronger effect = higher value
Outline: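 material = engineered S. cerevisiae DeaD strain | medium = glucose-based CSMM-D restrictive medium | times = 4 h pre-incubation, 48 h exposure at 30 °C | technique = OD615 absorbance reading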

[3] = viability gain of MRP-1-high H69AR cells under doxorubicin, pilot screen, MRP-1 activator project, CellTiter-Glo, duplicate (AID 807;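 active = viability increase at or above a cutoff of the median across tested compounds plus 3 SD, cut at about 8.5% in these data, passing the limit was not always enough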;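 also: compound pretreatment 18-22 h then 72 h combined with doxorubicin; 0% = doxorubicin alone and 100% = vehicle without doxorubicin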); settings: H69AR viability with doxorubicin, CellTiter-Glo luminescence; at 10 µM; stronger effect = higher value
[4] = growth suppression of beta-catenin knockout HCT116, pilot screen, human colon tumor cells (AID 823;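 active = cell viability at or below a set limit in both duplicate runs, the limit being the all-compound median minus 4 SD, cut at about 23% in these data, passing the limit was not always enough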;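 also: 0% = wells killed by 20 µM Hyamine and 100% = untreated DMSO cell wells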); settings: CellTiter-Glo, 60 h, at 10 µM, stronger effect = lower value
[5] = growth suppression of PTEN-deleted HCT116, pilot screen, cell-based, HCT116 clonal line, CellTiter-Glo (AID 824;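 active = viability at or below 27.92% in each of two runs, the all-compound median minus 4 SD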;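 also: 0% = 20 µM Hyamine control and 100% = vehicle cell control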); settings: 60 h, at 10 µM, stronger effect = lower value
[6] = inhibitors of the yeast RAM network, pilot screen, dse1pr::URA3 reporter, 5-FOA selection (AID 869;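 active = inhibition over a set limit, the all-compound mean plus 3 SD, in both replicate runs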;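 also: 0% = DMSO wells with no growth and 100% = 10 µM 1-NA-PP1 with full growth; RAM network block rescues cells from 5-FOA so hits raise OD615 growth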); settings: S. cerevisiae dse1pr::URA3 5-FOA growth, OD615, 2 d; at 10 µM; stronger effect = higher value; strain carries analog-sensitive mutant Cbk1 kinase
[7] = RAM signaling pathway blockade in yeast – S. cerevisiae, Pdr1DBD-CYC8 efflux-inhibited sensitized strain, primary screen (AID 1298);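 also: 0% = DMSO untreated cells without growth and 100% = 10 µM 1-NA-PP1 full growth; higher means more yeast growth rescued from 5-FOA killing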; settings: S. cerevisiae cbk1-as DSE1-URA3 strain, 5-FOA growth OD615, 2 d; at 50 µM; stronger effect = higher value

COc1ccc(N(CC(=O)N2CCc3ccccc3C2)S(=O)(=O)c2c(C)[nH]c(=O)[nH]c2=O)cc1
inactive: growth inhibition [1] -5.04% | growth inhibition [2] -13% | viability increase [3] -1.83% | viability [4] 110% | viability [5] 99.5% | inhibition [6] 2.77% | RAM network inhibition [7] 3.41%

COc1ccc(CNC(=O)Cn2cc3c(n2)CCCCC3)cc1
inactive: growth inhibition [1] 2.42% | growth inhibition [2] -0.895% | viability increase [3] -2.29% | viability [4] 102% | viability [5] 91.9% | inhibition [6] 0.54% | RAM network inhibition [7] -1.07%

COc1ccc(S(=O)(=O)N2CCN(Cc3c[nH]c4ccccc34)CC2)cc1
inactive: growth inhibition [1] -13.2% | growth inhibition [2] -14.2% | viability increase [3] -4.53% | viability [4] 80.7% | viability [5] 89.6% | inhibition [6] 2.11% | RAM network inhibition [7] 4.82%

CCC(C)(C(=O)NC1CCCCC1)N(Cc1ccco1)C(=O)CC1NC(=O)NC1=O (configuration not stated)
inactive: growth inhibition [1] -7.46% | growth inhibition [2] -7.12% | viability increase [3] -3.95% | viability [4] 97% | viability [5] 94.9% | inhibition [6] 1.58% | RAM network inhibition [7] 1.8%

O=C(NC(Cc1ccc2c(c1)OCO2)C(=O)N1CCCC1C(=O)O)c1ccccc1 (configuration not stated)
inactive: growth inhibition [1] -2.82% | growth inhibition [2] 0.59% | viability increase [3] 0.05% | viability [4] 95.1% | viability [5] 98.1% | inhibition [6] 0.125% | RAM network inhibition [7] 6.49%

O=C(O)CN1C(=O)C2C3C=CC(C3)C2C1=O (configuration not stated)
inactive: growth inhibition [1] -14.3% | growth inhibition [2] -14.5% | viability increase [3] 0.28% | viability [4] 102% | viability [5] 88% | inhibition [6] 1.61% | RAM network inhibition [7] 2.2%

COCCNC(=O)c1cc(-c2ccccc2OC)on1
inactive: growth inhibition [1] 5.14% | growth inhibition [2] 11.4% | viability increase [3] -5.78% | viability [4] 62.3% | viability [5] 55.5% | inhibition [6] -0.05% | RAM network inhibition [7] 2.09%

O=C(Nc1c(F)cc(F)cc1Br)c1cc(-c2ccc(O)cc2)on1
inactive: growth inhibition [1] -17.7% | growth inhibition [2] 5.22% | viability increase [3] -4.92% | viability [4] 92% | viability [5] 85.4% | inhibition [6] 0.53% | RAM network inhibition [7] -0.21%

CCOc1ccc(C2CC(c3ccc(CC)cc3)n3nc(N)nc3N2)cc1 (configuration not stated)
inactive: growth inhibition [1] 1.88% | growth inhibition [2] 21% | viability increase [3] 2.68% | viability [4] 91.5% | viability [5] 83.5% | inhibition [6] 1.54% | RAM network inhibition [7] 3.52%

Cc1cccc(N2CC(c3nc4ccccc4n3C)CC2=O)c1C (configuration not stated)
inactive: growth inhibition [1] -8.87% | growth inhibition [2] 3.04% | viability increase [3] -3.04% | viability [4] 104% | viability [5] 95.2% | inhibition [6] 1.46% | RAM network inhibition [7] 3.58%

Cn1c(Cn2c(=O)sc3ccccc32)nnc1SCC(=O)N1CCCC1
inactive: growth inhibition [1] -7.01% | growth inhibition [2] -4.62% | viability increase [3] 0.61% | viability [4] 97% | viability [5] 99.3% | inhibition [6] 1.95% | RAM network inhibition [7] 6.71%

COc1ccc(Cl)cc1NC(=O)c1cnc2n(c1=O)CCS2
inactive: growth inhibition [1] -7.35% | growth inhibition [2] 3.42% | viability increase [3] -4.43% | viability [4] 94.5% | viability [5] 89.2% | inhibition [6] 2.78% | RAM network inhibition [7] 3.81%

CC(C)(C)c1ccc(S(=O)(=O)N2CCN(CCC#N)CC2)cc1
inactive: growth inhibition [1] -8.29% | growth inhibition [2] -2.35% | viability increase [3] -2.4% | viability [4] 100% | viability [5] 96.3% | inhibition [6] 0.88% | RAM network inhibition [7] 4.27%

O=c1cc(N2CCN(c3ccccc3)CC2)[nH]c(=O)n1Cc1ccc(F)cc1
inactive: growth inhibition [1] 6.47% | growth inhibition [2] -4.22% | viability increase [3] 0.72% | viability [4] 89.6% | viability [5] 80.9% | inhibition [6] 2.68% | RAM network inhibition [7] 3.61%

CN(C(=O)c1ccc2c(c1)OCO2)C1(C(=O)NC2CCCCC2)CCCCC1
inactive: growth inhibition [1] -8.36% | growth inhibition [2] 0.39% | viability increase [3] -1.06% | viability [4] 90.6% | viability [5] 83.6% | inhibition [6] 1.91% | RAM network inhibition [7] 0.21%

c1csc(CCNc2ncnc3sc4c(c23)CCC4)c1
inactive: growth inhibition [1] -5.19% | growth inhibition [2] 13.9% | viability increase [3] -5.93% | viability [4] 39.9% | viability [5] 50.1% | inhibition [6] 0.385% | RAM network inhibition [7] -0.9%

CN(C)CCCNc1ncnc2c1cnn2-c1ccccc1
inactive: growth inhibition [1] -5.54% | growth inhibition [2] -5.82% | viability increase [3] 2.9% | viability [4] 94.3% | viability [5] 106% | inhibition [6] 0.27% | RAM network inhibition [7] -0.77%

CCc1nnc(NC(=O)C(C)Sc2ccccc2)s1 (configuration not stated)
inactive: growth inhibition [1] 6.98% | growth inhibition [2] 18.9% | viability increase [3] 1.53% | viability [4] 99.3% | viability [5] 98.1% | inhibition [6] 1.98% | RAM network inhibition [7] -0.83%

CCCN(CCC)C(=O)CCS(=O)(=O)c1cccc2nsnc12
inactive: growth inhibition [1] -9.5% | growth inhibition [2] -18.6% | viability increase [3] -1.95% | viability [4] 96.3% | viability [5] 98.2% | inhibition [6] 1.15% | RAM network inhibition [7] 2.25%

CCn1cc(C(=O)NCC2CCCO2)c2cc(OC)c(OC)cc2c1=O (configuration not stated)
inactive: growth inhibition [1] -8.12% | growth inhibition [2] -20.1% | viability increase [3] -1.89% | viability [4] 95.4% | viability [5] 101% | inhibition [6] 0.955% | RAM network inhibition [7] 1.29%

O=C(c1ccccc1)n1nc(-c2ccccc2)nc1NCc1ccco1
inactive: growth inhibition [1] -15.5% | growth inhibition [2] -17% | viability increase [3] 0.43% | viability [4] 96.7% | viability [5] 98.1% | inhibition [6] 2.25% | RAM network inhibition [7] 6.58%

CC1CCCN(Cc2nc3c(c(=O)n(C)c(=O)n3C)n2CC(=O)c2ccccc2)C1 (configuration not stated)
inactive: growth inhibition [1] -8.04% | growth inhibition [2] -16.3% | viability increase [3] -4.65% | viability [4] 78.2% | viability [5] 81.2% | inhibition [6] -0.325% | RAM network inhibition [7] 4.05%

CC(C)(C)n1nc2c(c1NC(=O)c1ccc(Br)cc1)CS(=O)C2 (configuration not stated)
inactive: growth inhibition [1] -8.25% | growth inhibition [2] -4.19% | viability increase [3] 0.64% | viability [4] 107% | viability [5] 99.2% | inhibition [6] 0.495% | RAM network inhibition [7] -0.53%

O=C1C(Cl)=C(NCC2CCCO2)C(=O)N1C1CCCCC1 (configuration not stated)
inactive: growth inhibition [1] -2.76% | growth inhibition [2] 8.66% | viability increase [3] -3.97% | viability [4] 88.3% | viability [5] 90.2% | inhibition [6] 1.46% | RAM network inhibition [7] 5.88%

COc1ccc(-n2c(C)nc3c(cnn3-c3ccc(C)c(C)c3)c2=O)cc1
inactive: growth inhibition [1] -13.7% | growth inhibition [2] 8.51% | viability increase [3] 2.3% | viability [4] 86% | viability [5] 79% | inhibition [6] 2.09% | RAM network inhibition [7] 5.89%

CCCCn1c(=NC(=O)c2cccnc2)c(C(=O)OCC)cc2c(=O)n3ccccc3nc21
inactive: growth inhibition [1] -19.8% | growth inhibition [2] -15% | viability increase [3] -4.72% | viability [4] 84.2% | viability [5] 88.1% | inhibition [6] 0.685% | RAM network inhibition [7] 7.68%

CSc1ccc(Cl)c(C(=O)NCc2ccco2)c1
inactive: growth inhibition [1] -3.93% | growth inhibition [2] 8.44% | viability increase [3] -3.7% | viability [4] 85.8% | viability [5] 81.6% | inhibition [6] 2.33% | RAM network inhibition [7] 5.31%

CCOC(=O)N1CCN(C(=O)CN(c2cc(Cl)ccc2OC)S(=O)(=O)c2ccccc2)CC1
inactive: growth inhibition [1] 6.4% | growth inhibition [2] -12% | viability increase [3] -2.13% | viability [4] 97.1% | viability [5] 84.1% | inhibition [6] 1.68% | RAM network inhibition [7] 2.07%

CCOc1ccc(-n2c(Cc3cc(=O)[nH]c(=O)[nH]3)nnc2SC(C)C(=O)OC)cc1 (configuration not stated)
inactive: growth inhibition [1] -4.41% | growth inhibition [2] 2.84% | viability increase [3] 0.2% | viability [4] 101% | viability [5] 103% | inhibition [6] 0.31% | RAM network inhibition [7] 3.49%

COCCNC(=O)c1cc2c(=O)n3cccc(C)c3nc2n1C
inactive: growth inhibition [1] -9.01% | growth inhibition [2] -20.7% | viability increase [3] -5.8% | viability [4] 34.3% | viability [5] 33.9% | inhibition [6] 1.85% | RAM network inhibition [7] 3.01%

COC(=O)c1ccc(N=c2sc(C(=O)OC)cc(=O)n2C)cc1
inactive: growth inhibition [1] -4.13% | growth inhibition [2] -3.27% | viability increase [3] -5.93% | viability [4] 71.2% | viability [5] 62.5% | inhibition [6] 0.495% | RAM network inhibition [7] 3.85%

Cc1nn(-c2ccccc2)c(Cl)c1C(=O)Nc1c(C)n(C)n(-c2ccccc2)c1=O
inactive: growth inhibition [1] -9% | growth inhibition [2] -23% | viability increase [3] -0.99% | viability [4] 102% | viability [5] 94.3% | inhibition [6] 0.935% | RAM network inhibition [7] 3.15%

Cc1c(C)n(C(=O)CSc2nncn2C)c2ccccc12
inactive: growth inhibition [1] 3.06% | growth inhibition [2] 12.8% | viability increase [3] -2.73% | viability [4] 93.2% | viability [5] 98.1% | inhibition [6] 0.94% | RAM network inhibition [7] 3%

CCOC(=O)CSC(CC)C(=O)Nc1nnc(CC)s1 (configuration not stated)
inactive: growth inhibition [1] -15.4% | growth inhibition [2] -6% | viability increase [3] 2.67% | viability [4] 102% | viability [5] 96.6% | inhibition [6] 0.62% | RAM network inhibition [7] -0.27%

O/N=C1/CCc2cccc3cccc1c23
inactive: growth inhibition [1] -11.1% | growth inhibition [2] 0.79% | viability increase [3] -3.93% | viability [4] 96.1% | viability [5] 103% | inhibition [6] 2.06% | RAM network inhibition [7] -0.11%

Clc1ccc(Cn2cc(/C=N/n3cnnc3)c3ccccc32)cc1
inactive: growth inhibition [1] 9.77% | growth inhibition [2] 30.9% | viability increase [3] -7.71% | viability [4] 64.5% | viability [5] 62.3% | inhibition [6] 1.48% | RAM network inhibition [7] 3%

Source: PubChem BioAssay
